Experimental data of several laboratories.
Protocols differ between the studies behind these lines.
Target: Beta-2 adrenergic receptor (ADRB2, Homo sapiens, UniProt P07550)

Compound	test	conditions	quantity	value
CCN(CC)CCCC[C@H](NC(=O)[C@H](CC(C)C)NC(=O)[C@H](C)NC(=O)[C@H](Cc1ccccc1)NC(=O)c1ccc(C(C)(C)C)cc1)C(=O)N[C@@H](CO)C(=O)OC	ligand displacement, radioligand	10 µM	remaining binding	101%
c1ccc(C(NCCNC(c2ccccc2)c2ccccc2)c2ccccc2)cc1	cell-free assay	10 µM	inhibition	1%
Clc1ccc2c(C3CCN(CCc4c[nH]c5ccccc45)CC3)c[nH]c2c1	ligand displacement, radioligand	10 µM	inhibition	91%
Cc1c(N2CCNCC2)nc2ccc(Br)cc2c1C(=O)NC[C@H](CCC(=O)O)c1ccccc1Cl	ligand displacement	10 µM	inhibition	18.4%
O=C(NC[C@H](O)CO)[C@@H]1C[C@H](c2ccccc2)CCN1 (mixture of isomers)	ligand displacement, radioligand	10 µM	inhibition	-15.9%
CC(Cc1ccc2c(c1)OCO2)NCC(O)c1ccc(O)c(O)c1 (centres unmarked)	β-arrestin recruitment, agonist	–	Emax	131%
O=C(Nc1cccnn1)N1CCN([C@@H]2CCOc3cc(C(F)(F)F)ccc32)CC1	cell-free assay	20 µM	inhibition	10%
Nc1ncc(-c2nc(N3CCOCC3)nc(N3CCOCC3)n2)c(C(F)F)n1	cell-free assay, radioligand	10 µM	remaining signal	98%
Cn1cncc1[C@@](O)(COc1ccc(C#N)cc1-c1ccc(OC(F)(F)F)cc1)c1ccc(C#N)cc1	ligand displacement	10 µM	inhibition	23.1%
COCc1c(-c2cc3cc(C)cc(OC)c3s2)c2c(N)ncnn2c1CN1CCNC(=O)C1	ligand displacement, radioligand	10 µM	inhibition	14%
COc1ccc(S(=O)(=O)N2CCCCC2)cc1C	ligand displacement, radioligand	10 µM	inhibition	< 30%
CC(C)Cn1cnc2c(N)nc3ccccc3c21	ligand displacement, radioligand	10 µM	inhibition	18%
CN(CCN1CCC(OC(=O)Nc2ccccc2-c2ccccc2)CC1)C(=O)c1ccc(CN2CCC(C(N)=O)CC2)cc1	ligand displacement, radioligand	1 µM	inhibition	-1%
CC(C)N1CCC[C@H]1CNC(=O)c1cn(C2CCCC2)c(=O)c2c1c1ccccc1n2C	ligand displacement, radioligand	10 µM	inhibition	-8%
